One compound from ChEMBL document CHEMBL4382210, “Identification of novel benzothiopyranone compounds against Mycobacterium tuberculosis through scaffold morphing from benzothiazinones” (Eur J Med Chem, 2018) can be followed below.

Data set [1] is described as follows: Selectivity index, ratio of IC50 for human HepG2 cells to MIC=>90 for Mycobacterium tuberculosis H37Rv. The format is toxicity. The following applies: read-out: Selectivity Index.
The nature of data set [2]: Inhibition of Mycobacterium tuberculosis DprE1 expressed in Escherichia coli BL21(DE3) by fluorescence based assay. Summed up:
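Buffer: 50 mM Hepes pH 7.5, 100 mM NaCl, 1.5% DMSO, 100 µM Tween-20, 2 µM FAD, 50 µM resazurin. DprE1 (1 µM) with 1 mM FPR at 30 °C across inhibitor concentrations. Resorufin formation followed by fluorescence (ex 530/em 595 nm).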

A further data set addresses Cytochrome P450 2C19 (Homo sapiens, UniProt P33261). The data set is described as follows: Inhibition of CYP2C19 in human liver microsomes after 20 mins by LC-MS/MS analysis. Type of data set: ADME. The method in brief:
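Compound at 0.1–50 µM incubated 20 min with human liver microsomes (0.2 mg/mL) and the CYP isoform, alongside isoform-specific probe substrates. Substrate remaining measured by LC-MS/MS at each concentration to derive IC50.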
For orientation: Liver microsomes are a subcellular fraction often used to study metabolism.

Data set [3] can be described thus: Half life in CD-1 mouse hepatocytes assessed per million cells at 1 uM incubated up to 120 mins by LC-MS/MS analysis. Type of data set: ADME, cell-based, Hepatocyte. The method in brief: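 Pooled male CD-1 mouse or pooled human hepatocytes at 1 million cells/mL final, compound at 1 µM. Incubated at 37 °C in a CO2 incubator with shaking (~100 rpm). Samples taken at 0, 15, 30, 60, 90 and 120 min and quenched with cold ACN/MeOH containing internal standard. Parent compound remaining measured by LC-MS/MS.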

A short description of data set [4]: Acute toxicity in BALB/C mouse assessed as mouse survival at 2 g/kg, po administered as single dose measured during 7 days observation period. Type of data set: organism-based. The note with it: in vivo, 2000 mg/kg, 168 h. The method in brief:
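Female Balb/c mice (18–21 g), ten animals, given one oral dose of 2 g/kg. Survivors counted after 7 days of observation.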

Data set [5] is described as follows: Tmax in BALB/C mouse at 25 mg/kg, po by LC/TSQ quantum access mass spectrometry. The note with it: in vivo. The format is ADME, organism-based. Summed up:
(§1)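 Male Balb/c mice (22–23 g), three per route. Single dose of 25 mg/kg p.o. (2.5 mg/mL in 0.5% carboxymethyl cellulose + 0.5% Tween 80) or 10 mg/kg i.v. (2.0 mg/mL in 20% HP-β-CD with 4 mol/L HCl). Blood sampled 5, 15, 30 min, 1, 2, 4, 7, 24 h. Plasma extracted with acetonitrile plus terfenadine internal standard, then LC-MS/MS on a C18 column. F = (AUCpo×dose_iv)/(AUCiv×dose_po).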

Data set [6] in a line: Elimination half life in BALB/C mouse at 10 mg/kg, iv by LC/TSQ quantum access mass spectrometry. The following applies: in vivo, read-out: beta t1/2 (converted). Type of data set: ADME, organism-based. The method in brief: as §1
A short description of data set [7]: AUC (0 to infinity) in BALB/C mouse at 25 mg/kg, po by LC/TSQ quantum access mass spectrometry. The format is ADME, organism-based. The following applies: in vivo. Details: dose 25 mg/kg, time infinity, route oral. Summed up:
as §1

Data set [8] can be described thus: MRT (0 to infinity) in BALB/C mouse at 10 mg/kg, iv by LC/TSQ quantum access mass spectrometry. Type of data set: ADME, organism-based. The following applies: in vivo. The method in brief:
as §1

For data set [9], the system named is Mycobacterium tuberculosis. The data set is described as follows: Antimicrobial activity against Mycobacterium tuberculosis H37Rv infected in BALB/C mouse assessed as bacterial burden in mouse lung at 100 mg/kg, po administered via gavage treated 5 times per week for 3 weeks starting from day 10 post infection (reference value: 7.102 +/- 0.152 log10CFU). The format is functional.

Cytochrome P450 2C19, sequence (P33261 whole entry, canonical isoform): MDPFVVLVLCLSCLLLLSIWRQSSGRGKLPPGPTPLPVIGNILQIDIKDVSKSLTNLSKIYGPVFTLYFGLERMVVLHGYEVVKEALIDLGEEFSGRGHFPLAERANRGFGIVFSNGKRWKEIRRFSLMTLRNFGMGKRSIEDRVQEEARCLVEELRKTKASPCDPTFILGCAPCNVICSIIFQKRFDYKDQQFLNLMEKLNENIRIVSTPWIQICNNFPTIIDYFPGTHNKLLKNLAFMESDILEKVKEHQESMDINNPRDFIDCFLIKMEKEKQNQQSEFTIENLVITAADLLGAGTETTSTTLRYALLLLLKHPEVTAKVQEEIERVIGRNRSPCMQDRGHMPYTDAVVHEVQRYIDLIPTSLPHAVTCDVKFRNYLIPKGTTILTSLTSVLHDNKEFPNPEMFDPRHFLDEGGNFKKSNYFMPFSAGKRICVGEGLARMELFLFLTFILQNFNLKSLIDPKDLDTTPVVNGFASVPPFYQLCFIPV

As usually defined, the IC50 is the concentration that gives 50% inhibition. The low end stands for greater potency in that assay, the high end for weaker potency in that assay. In general, Tmax refers to the time from dosing to the highest level. For orientation: AUC(0-inf) means the area under the concentration-time curve extrapolated to infinity. The low end stands for low exposure, the high end for high exposure. In general, MRT inf refers to the average time that molecules of a dose stay in the body. As for `O=c1cc(N2CCN(CC3CCCCC3)CC2)sc2c([N+](=O)[O-])cc(C(F)(F)F)cc12`, the selectivity ratio in data set [1] was above 4000. The figures for the half-maximal inhibitory concentration (IC50) (in data set [2]; against Cytochrome P450 2C19) were 4.53 µM and above 50 µM, respectively. In addition, in data set [3], the half-life at 1 µM was determined as 7.7 h. Besides, the Activity result in data set [4] is “Non-Toxic”; in [9], 1.678 log10CFU. Moreover, the time to peak (Tmax) in data set [5] is 0.5 h. Besides, in data set [6], the half-life is 6.54 h. This compound had an AUC(0-inf) in [7] of 1700 ng·h/mL. In data set [8], this compound showed a mean residence time MRT inf of 4.91 h.
